In test [1] the target is T1, Platelet-activating factor acetylhydrolase IB subunit alpha1 (Mus musculus) (UniProt Q61205).
T1 sequence (whole entry): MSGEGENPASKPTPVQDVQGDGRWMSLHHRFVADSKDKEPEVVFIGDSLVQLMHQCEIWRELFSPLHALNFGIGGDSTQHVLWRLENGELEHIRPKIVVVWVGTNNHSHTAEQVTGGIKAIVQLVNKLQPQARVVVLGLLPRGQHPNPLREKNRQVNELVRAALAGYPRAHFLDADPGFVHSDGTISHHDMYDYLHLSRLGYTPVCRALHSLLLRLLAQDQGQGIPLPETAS
To be noted: Neuro2a, 3 nM.

Test [2] addresses T2, Patatin-like phospholipase domain-containing protein 6 (Mus musculus) (UniProt Q3TRM4).
T2 sequence (whole entry): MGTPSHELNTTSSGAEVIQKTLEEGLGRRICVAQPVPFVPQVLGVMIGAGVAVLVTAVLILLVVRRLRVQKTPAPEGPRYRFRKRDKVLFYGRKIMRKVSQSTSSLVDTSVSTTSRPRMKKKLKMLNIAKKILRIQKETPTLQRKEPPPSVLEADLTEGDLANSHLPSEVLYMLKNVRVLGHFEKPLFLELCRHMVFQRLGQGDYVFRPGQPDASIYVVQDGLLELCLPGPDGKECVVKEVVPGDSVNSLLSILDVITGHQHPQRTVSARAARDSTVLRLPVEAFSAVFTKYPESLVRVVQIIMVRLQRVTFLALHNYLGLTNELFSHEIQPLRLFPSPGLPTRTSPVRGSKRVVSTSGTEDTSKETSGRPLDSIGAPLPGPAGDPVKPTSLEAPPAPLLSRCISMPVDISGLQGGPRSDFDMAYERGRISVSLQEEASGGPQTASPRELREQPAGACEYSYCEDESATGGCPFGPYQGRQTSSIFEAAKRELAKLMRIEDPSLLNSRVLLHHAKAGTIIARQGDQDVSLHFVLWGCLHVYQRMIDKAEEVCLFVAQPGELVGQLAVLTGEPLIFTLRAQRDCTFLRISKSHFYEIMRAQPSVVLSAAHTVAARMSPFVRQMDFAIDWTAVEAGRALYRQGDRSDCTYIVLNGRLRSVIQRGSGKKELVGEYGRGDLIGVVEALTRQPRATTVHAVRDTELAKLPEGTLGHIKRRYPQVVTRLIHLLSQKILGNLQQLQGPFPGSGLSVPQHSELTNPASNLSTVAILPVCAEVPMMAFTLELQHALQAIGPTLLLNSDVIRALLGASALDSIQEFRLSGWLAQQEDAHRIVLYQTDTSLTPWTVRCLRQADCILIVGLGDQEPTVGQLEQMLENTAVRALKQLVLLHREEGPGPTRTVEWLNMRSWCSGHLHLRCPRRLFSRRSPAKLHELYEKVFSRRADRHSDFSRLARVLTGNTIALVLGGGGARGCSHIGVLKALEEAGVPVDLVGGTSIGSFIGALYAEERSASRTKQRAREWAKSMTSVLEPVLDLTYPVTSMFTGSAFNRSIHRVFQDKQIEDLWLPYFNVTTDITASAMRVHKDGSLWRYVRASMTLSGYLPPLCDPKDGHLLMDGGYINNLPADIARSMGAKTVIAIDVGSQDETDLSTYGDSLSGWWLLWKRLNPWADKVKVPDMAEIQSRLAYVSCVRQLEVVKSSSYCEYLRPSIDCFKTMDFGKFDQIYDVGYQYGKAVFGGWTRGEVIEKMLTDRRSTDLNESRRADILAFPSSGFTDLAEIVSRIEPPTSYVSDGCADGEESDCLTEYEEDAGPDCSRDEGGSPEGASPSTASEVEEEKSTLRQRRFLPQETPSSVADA
To be noted: Neuro2a, 3 nM.

Test [3] addresses Platelet-activating factor acetylhydrolase 2, cytoplasmic (Mus musculus) (UniProt Q8VDG7). As to conditions: Neuro2a, 3 nM.
In test [4] the target is T3, Diacylglycerol lipase-beta (Mus musculus) (UniProt Q91WC9).
T3 sequence (whole entry): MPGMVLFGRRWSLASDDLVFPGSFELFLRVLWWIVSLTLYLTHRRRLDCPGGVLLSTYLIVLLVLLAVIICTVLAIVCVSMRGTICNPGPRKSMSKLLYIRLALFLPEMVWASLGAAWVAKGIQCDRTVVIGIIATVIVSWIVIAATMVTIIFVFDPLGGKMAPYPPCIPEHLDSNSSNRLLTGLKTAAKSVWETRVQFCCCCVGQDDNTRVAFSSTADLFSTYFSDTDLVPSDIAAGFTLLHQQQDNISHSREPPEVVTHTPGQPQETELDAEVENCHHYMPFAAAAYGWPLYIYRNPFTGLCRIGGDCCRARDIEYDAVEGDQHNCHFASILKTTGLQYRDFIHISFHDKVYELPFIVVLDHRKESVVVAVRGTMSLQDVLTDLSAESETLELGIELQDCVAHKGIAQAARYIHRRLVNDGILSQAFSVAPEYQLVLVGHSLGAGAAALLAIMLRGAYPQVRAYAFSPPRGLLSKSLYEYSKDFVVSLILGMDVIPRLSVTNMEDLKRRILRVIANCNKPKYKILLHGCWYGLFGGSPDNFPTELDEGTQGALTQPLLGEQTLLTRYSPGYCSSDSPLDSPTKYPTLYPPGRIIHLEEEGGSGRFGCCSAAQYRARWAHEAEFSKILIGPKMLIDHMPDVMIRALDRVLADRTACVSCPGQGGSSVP
As to the kind of experiment: Inhibition of FP-rhodamine-labelled recombinant mouse DAGLbeta expressed in HEK293T cells at 1 uM preincubated for 30 mins followed by FP-rhodamine labelling measured after 30 mins by gel-based competitive ABPP assay. Type of test: cell-based. As to conditions: HEK-293T. A digest of the protocol: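 Mouse DAGLβ transiently overexpressed in HEK293T. Lysate diluted to 0.3 mg/mL in 50 mM HEPES pH 7.2, 100 mM NaCl, 5 mM CaCl₂, 0.1% Triton X-100, 10% DMSO. Compound preincubated 30 min at 37 °C, then 1 μM probe for 30 min at 37 °C, SDS-PAGE and in-gel fluorescence.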

Test [5] concerns Mus musculus. The test can be described thus: In vivo inhibition of ABHD6 in C57Bl/6 mouse liver at 20 mg/kg, ip after 4 hrs by FP-rhodamine/HT-10-labelled gel-based competitive assay. Format: functional, organism-based. On the set-up: dose 20 mg/kg. A digest of the protocol: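 C57Bl/6 mice dosed i.p. at 1–40 mg kg⁻¹ in 18:1:1 saline/ethanol/PEG40, 10 μL g⁻¹, for 4 hr, then killed. Brain and liver membrane proteomes labelled with FP-rhodamine or HT-01 (1 μM, 30 min, 37 °C) and resolved by SDS-PAGE with in-gel fluorescence scanning.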

The record followed here is ChEMBL document CHEMBL3259629, “Discovery and optimization of piperidyl-1,2,3-triazole ureas as potent, selective, and in vivo-active inhibitors of α/β-hydrolase domain containing 6 (ABHD6)” (J Med Chem, 2013).

Active and inactive are the calls of the source. The rule behind the calls is not given here.

Platelet-activating factor acetylhydrolase 2, cytoplasmic (Mus musculus), sequence (Q8VDG7 whole entry): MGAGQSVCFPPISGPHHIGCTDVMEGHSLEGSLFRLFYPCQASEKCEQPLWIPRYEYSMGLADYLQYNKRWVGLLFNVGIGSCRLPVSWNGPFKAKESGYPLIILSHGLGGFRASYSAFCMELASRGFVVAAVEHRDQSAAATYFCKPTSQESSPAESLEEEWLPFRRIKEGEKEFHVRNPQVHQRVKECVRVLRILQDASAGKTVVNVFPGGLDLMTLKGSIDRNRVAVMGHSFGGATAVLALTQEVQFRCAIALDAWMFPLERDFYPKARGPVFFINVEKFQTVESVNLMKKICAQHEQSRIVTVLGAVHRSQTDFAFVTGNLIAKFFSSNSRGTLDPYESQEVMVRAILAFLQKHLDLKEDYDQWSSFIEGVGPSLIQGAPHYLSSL

As for `O=C(c1cccc(-c2ccc(-c3cn(C(=O)N4CCCCC4c4ccccc4)nn3)cc2)c1)N1CCCCC1` (racemic), the inhibition in test [1] is less than 50%; in test [2] it was less than 50%; in test [3] it was less than 50%; in test [4] it was 0%. For the same compound, the inhibition result in test [5] was “Active”.

Take `O=C(O)c1cccc(-c2ccc(-c3cn(C(=O)N4CCCCC4Cc4ccccc4)nn3)cc2)c1` (racemic): the inhibition in test [1] is less than 50%; in test [2], less than 50%; in test [3], less than 50%; in test [4], 50%. The inhibition result in test [5] was “Active”.

`O=C(N1CCCCC1c1ccccc1)n1cc(-c2ccc(-c3cccc(CO)c3)cc2)nn1` (racemic): the inhibition in test [1] is less than 50%; in test [2], less than 50%; in test [3], less than 50%; in test [4] it was 0%. Besides, the inhibition entry in test [5] is “Active”.

As usually defined, the inhibition is how much of the control response was suppressed.
